Test results taken from ChEMBL document CHEMBL3870302, “Computer-aided identification, synthesis and evaluation of substituted thienopyrimidines as novel inhibitors of HCV replication” (Eur J Med Chem, 2016).
pEC50, pIC50: −log10 of the molar value.

What was measured:
Hepatitis C virus = experiment: Antiviral activity against Hepatitis C virus genotype 1b infected in human HuH5.2 cells after 72 hrs by luciferase reporter gene assay; format: functional, cell-based, Hepacivirus hominis
Method in brief: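 Huh 5-2 cells with genotype 1b I389luc-ubi-neo/NS3-3'/5.1 subgenomic replicon, seeded 6 500 cells/well in DMEM/10% FCS without Geneticin, overnight 37 °C. Compound (DMSO stock diluted in medium) in 1:5 four-step or 1:2 eight-step series, 72 h. Cells PBS-washed, lysed 5 min, luciferase luminescence read, converted to % untreated control; EC50 from dose-response curve, mean of ≥2 independent experiments.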

[1] = Cytotoxicity against human HuH5.2 cells assessed as reduction in metabolic activity after 72 hrs by MTS assay; format: toxicity, cell-based, Huh-5-2; conditions: for CC50 at 72 h: HuH5.2 cells
Method in brief: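 Run in parallel with the replicon assay: Huh 5-2 replicon cells, 6 500 cells/well, compound series for 72 h at 37 °C, 5% CO2. Medium then replaced with 5% MTS in phenol red-free medium for 1.5 h. Absorbance at 498 nm expressed as % untreated cells; CC50 from dose-response curve as 50% reduction in metabolic activity, mean of ≥2 experiments.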

[2] = Selectivity index, ratio of CC50 for human HuH5.2 cells to EC50 for hepatitis C virus genotype 1b infected in human HuH5.2 cells; format: toxicity, cell-based; conditions: for selectivity ratio: HuH5.2 cells, read-out: Ratio CC50/EC50
Method in brief: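 Ratio of CC50 (MTS metabolic read-out, 72 h) to EC50 (replicon luciferase read-out, 72 h), both measured in parallel on Huh 5-2 genotype 1b replicon cells.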

[3] = Inhibition of Hepatitis C virus genotype 1b (con1) full length C-terminal His-tagged NS3 helicase expressed in Escherichia coli Rosette(DE3) assessed as inhibition of 5'-Cy5/3'-IAbRQ-labeled DNA unwinding activity by molecular beacon assay; parameters: species or system Hepatitis C virus (isolate Con1)
Method in brief: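 Molecular beacon unwinding assay: 25 mM MOPS pH 6.5, 1.25 mM MgCl2, 5% DMSO, 5 µg/ml BSA, 0.01% Tween20, 0.05 mM DTT, 5 nM fluorescent DNA substrate, 12.5 nM NS3h, 1 mM ATP.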

[4] = Inhibition of protease domain lacking Hepatitis C virus genotype 1b (con1) C-terminal His-tagged NS3 helicase ATP hydrolysis activity using ATP as substrate preincubated followed by substrate addition measured after 15 mins in presence of poly U RNA by malachite green-based assay; parameters: species or system Hepatitis C virus (isolate Con1)
[5] = Inhibition of protease domain lacking Hepatitis C virus genotype 1b (con1) C-terminal His-tagged NS3 helicase ATP hydrolysis activity using ATP as substrate preincubated followed by substrate addition measured after 15 mins in absence of poly U RNA by malachite green-based assay; parameters: species or system Hepatitis C virus (isolate Con1)
[6] = Inhibition of Cy5-labeled dT15 DNA binding to Hepatitis C virus genotype 1b (con1) NS3 helicase DNA by fluorescence polarization assay; parameters: species or system Hepatitis C virus (isolate Con1)
Method in brief: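 Displacement of NS3h from a DNA oligonucleotide, 15 nM NS3h in 25 mM MOPS pH 7.5, 1.25 mM MgCl2, 0.0025 mg/ml BSA, 0.005% Tween20, 0.025 mM DTT.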

[7] = Hepatitis C virus, genotype 1b, Huh-5-2, 72 h

SMILES	pEC50 (Hepatitis C virus; [7])	EC90 (Hepatitis C virus; [7]) [µM]	CC50 at 72 h [1] [µM]	selectivity ratio [2]	pIC50 [3]	pIC50 [4]	pIC50 [5]	pIC50 [6]	pEC50 (Hepatitis C virus)	CC50 ([1]; huh-5-2, 72 h, 72 h) [µM]	Ratio CC50/EC50 [2]
O=C(NNc1ncnc2sc3c(c12)CCC3)c1ccccc1O	6.66	0.352	119	538	3.60	3.48	< 3.00	< 3.00			
C/C(=N/Nc1ncnc2sccc12)c1cc(O)ccc1O	5.55	4.55	226	81	3.64						
O=S(=O)(NNc1ncnc2sc3c(c12)CCCC3)c1ccccn1	4.37	83.2	145	3.4	< 3.00	< 3.00		3.17			
C/C(=N\Nc1ncnc2sc3c(c12)CCCC3)c1cc2ccccc2[nH]1	4.21	> 277	26	0.42	< 3.00						
Cc1c(Cl)sc2ncnc(NNC(=O)c3ccccc3O)c12	6.80		> 8.96	> 56.1	3.51						
C/C(=N\Nc1ncnc2sc3c(c12)CCCC3)c1cnccn1	6.45	2.85	57.1	160	< 3.00						
C/C(=N\Nc1ncnc2sc3ccccc3c12)c1ccccc1O	7.06	0.421	11.5	134	< 3.00	< 3.00		3.08			
c1ccc2c(Nc3ncnc4sc5c(c34)CCCC5)cccc2c1	4.49	> 33.5	281	8.7	< 3.00						
Oc1ccc(O)c(/C=N/Nc2ncnc3sc4c(c23)CCCC4)c1	5.93	2.92	36.8	31.5	< 3.00						
Cc1c(Cl)sc2ncnc(NNC(=O)c3ccccn3)c12	7.06	0.286	> 9.38	> 106	< 3.00						
C/C(=N\Nc1ncnc2sc3c(c12)CCCC3)c1nc2ccccc2[nH]1	5.62	7.06	37.3	15.4	< 3.00						
CCc1sc2ncnc(N/N=C(/C)c3cc(O)ccc3O)c2c1C	6.10	1.62	> 292	> 364	< 3.00						
O=C(NNc1ncnc2sc3c(c12)CCCC3)c1nc2ccccc2[nH]1	6.77	0.679	3.14	18.5	< 3.00						
C/C(=N/Nc1ncnc2sccc12)c1ccccc1O	5.33	> 10.6	80.5	17.2	< 3.00						
O=C(NNc1ncnc2sccc12)c1cnccn1	6.07	2.28	233	274	< 3.00						
O=C(NNc1ncnc2sc3c(c12)CCCC3)c1cnccn1	5.89	3.75	10.6	8.21	< 3.00						
O=C(NNc1ncnc2sc3ccccc3c12)c1cnccn1	7.14	0.192	1.34	18.5	< 3.00	< 3.00		3.02			
O=C(NNc1ncnc2sc3c(c12)CCCC3)c1cc(O)ccc1O	6.30	0.945	99.9	199	< 3.00						
C/C(=N/Nc1ncnc2sc3c(c12)CCC3)c1nc2ccccc2[nH]1	6.10	< 2.24	6.83	8.3	< 3.00						
Cc1sc2ncnc(NNC(=O)c3cnccn3)c2c1C	7.41	0.319	1.67	43.3	< 3.00						

SMILES	pEC50 (Hepatitis C virus; [7])	EC90 (Hepatitis C virus; [7]) [µM]	CC50 at 72 h [1] [µM]	selectivity ratio [2]	pIC50 [3]	pIC50 [4]	pIC50 [5]	pIC50 [6]	pEC50 (Hepatitis C virus)	CC50 ([1]; huh-5-2, 72 h, 72 h) [µM]	Ratio CC50/EC50 [2]
O=C(O)C1=CC(=C(c2ccc(O)c(C(=O)O)c2)c2ccc(O)c(C(=O)O)c2)C=CC1=O [AURINTRICARBOXYLIC ACID]					6.52	5.29	5.48	5.70			
O=C(NNc1ncnc2sccc12)c1ccccn1	6.50	0.671	138	445	< 3.00						
Cc1ccc2nc(-c3ccc4nc(-c5ccc(N)cc5)sc4c3)sc2c1S(=O)(=O)O					5.00	4.40	< 3.70	4.34			
c1ccc2[nH]c(Nc3ncnc4sc5c(c34)CCCC5)nc2c1	4.26	> 104	231	4.2	< 3.00						
C/C(=N\Nc1ncnc2sc3c(c12)CCCC3)c1cc(O)ccc1O (stereo in doubt; form 1)					< 3.00				> 6.00	> 141	> 141
O=C(NNc1ncnc2sc3c(c12)CCC3)c1nc2ccccc2[nH]1	6.23	1.11	7.46	11.6	< 3.00						
O=C(NNc1ncnc2sc3c(c12)CCCC3)c1cc2ccccc2[nH]1	4.68		74.5	3.6	3.65						
C/C(=N\Nc1ncnc2sc3ccccc3c12)c1nc2ccccc2[nH]1	5.96	3.25	19.1	17.4	< 3.00						
C/C(=N\Nc1ncnc2sc3ccccc3c12)c1cc(O)ccc1O	6.32	0.897	21	44.2	< 3.00						
O=C(NNc1ncnc2sc3c(c12)CCC3)c1ccccn1	6.13	1.94	6.61	8.9	< 3.00						
Cc1nc(NNC(=O)c2ccccc2O)c2c3c(sc2n1)CCCC3	5.90	3.07	25	19.8	< 3.00						
C/C(=N\Nc1ncnc2sc3c(c12)CCCC3)c1ccc2ccccc2n1	> 6.16		7.23	> 10.4	< 3.00						
O=C(NNc1ncnc2sc3c(c12)CCC3)c1cc(O)ccc1O	5.63	3.67	198	84.6	< 3.00						
C/C(=N\Nc1nc(C)nc2sc3c(c12)CCCC3)c1cnccn1	7.16	0.24	> 3	> 42.7	< 3.00						
O=C(NNc1ncnc2sc3ccccc3c12)c1cc(O)ccc1O	6.17	2.14	46.5	68.3	< 3.00						
C/C(=N/Nc1ncnc2sc(C)c(C)c12)c1cc(O)ccc1O	5.80	4.65	> 305	> 193	< 3.00						
C/C(=N\Nc1ncnc2sc3c(c12)CCC3)c1ccccc1O	5.76	4.07	141	82.9	< 3.00						
C/C(=N\Nc1ncnc2sc3c(c12)CCCC3)c1ccccc1O	5.59	20.1	154	59.2	< 3.00	3.11	3.12	< 3.00			
O=C(NNc1ncnc2sc3c(c12)CCCC3)c1ccc2ccccc2n1	4.78		40.4	2.4	< 3.00						
C/C(=N/Nc1ncnc2sc(Cl)c(C)c12)c1cnccn1	7.24	0.289	3.13	53.9	< 3.00						
